Source: ChEMBL document CHEMBL4052629, “Scutellarin derivatives as apoptosis inducers: Design, synthesis and biological evaluation” (Eur J Med Chem, 2017)
Active and inactive are the calls of the source. The rule behind the calls is not given here.

Tests used:
[1] = Induction of apoptosis in human LO2 cells assessed as viable cells at 1.25 uM after 72 hrs by Annexin V-FITC/7-AAD or propidium iodide staining-based flow cytometric analysis (reference value: 94.26%); assay type: cell-based, L02; conditions: read-out: Activity
[2] = tested on: PC-3; experiment: Induction of apoptosis in human PC3 cells assessed as late apoptotic cells at 0.31 uM after 72 hrs by Annexin V-APC/7-AAD or propidium iodide staining-based flow cytometric analysis (reference value: 4.74%); assay type: functional
[3] = tested on: PC-3; experiment: Induction of apoptosis in human PC3 cells assessed as reduction in mitochondrial membrane potential at 0.31 uM after 48 hrs by JC-1 staining-based flow cytometric analysis (reference value: 1.86%); assay type: functional; set-up: scale not given: the % may be the effect or the level left
Outline: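 After overnight culture, PC-3 cells were treated in triplicate with 0, 0.16, 0.31 or 1.25 μM, or vehicle, for 48 h. They were then loaded with JC-1, and the proportion with depolarized mitochondrial membrane potential was counted by flow cytometry.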

[4] = tested on: PC-3; experiment: Induction of apoptosis in human PC3 cells assessed as necrotic cells at 0.16 uM after 72 hrs by Annexin V-APC/7-AAD or propidium iodide staining-based flow cytometric analysis (reference value: 2.43%); assay type: functional
[5] = tested on: PC-3; experiment: Induction of apoptosis in human PC3 cells assessed as late apoptotic cells at 1.25 uM after 72 hrs by Annexin V-APC/7-AAD or propidium iodide staining-based flow cytometric analysis (reference value: 4.74%); assay type: functional
[6] = tested on: PC-3; experiment: Induction of apoptosis in human PC3 cells assessed as rupture of cell membrane at 0.16 to 1.25 uM after 48 hrs by Hoechst 33258 staining-based fluorescent microscopic analysis; assay type: functional
Outline: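 PC-3 cells grown on sterile cover slips were exposed to 0, 0.16, 0.31 or 1.25 μM, or vehicle, for 48 h. Then fixed with 4% paraformaldehyde for 10 min, washed twice in PBS, stained with Hoechst 33258 for 5 min and washed again. Nuclei imaged at 350 nm excitation and 460 nm emission.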

[7] = tested on: PC-3; experiment: Induction of apoptosis in human PC3 cells assessed as viable cells at 0.16 uM after 72 hrs by Annexin V-APC/7-AAD or propidium iodide staining-based flow cytometric analysis (reference value: 88.74%); assay type: functional; conditions: PC-3, 72 h, read-out: Activity
[8] = tested on: PC-3; experiment: Induction of apoptosis in human PC3 cells assessed as early apoptotic cells at 0.31 uM after 72 hrs by Annexin V-APC/7-AAD or propidium iodide staining-based flow cytometric analysis (reference value: 4.09%); assay type: functional
[9] = tested on: PC-3; experiment: Induction of apoptosis in human PC3 cells assessed as viable cells at 0.31 uM after 72 hrs by Annexin V-APC/7-AAD or propidium iodide staining-based flow cytometric analysis (reference value: 88.74%); assay type: functional; conditions: PC-3, 72 h, read-out: Activity
[10] = tested on: L02; experiment: Induction of apoptosis in human LO2 cells assessed as late apoptotic cells at 1.25 uM after 72 hrs by Annexin V-FITC/7-AAD or propidium iodide staining-based flow cytometric analysis (reference value: 0.11%); assay type: cell-based; conditions: l02, 72 h
[11] = tested on: L02; experiment: Induction of apoptosis in human LO2 cells assessed as early apoptotic cells at 1.2 uM after 72 hrs by Annexin V-FITC/7-AAD or propidium iodide staining-based flow cytometric analysis (reference value: 3.65%); assay type: cell-based; conditions: l02, 72 h
[12] = tested on: HepG2; experiment: Induction of apoptosis in human HepG2 cells assessed as reduction in Hsp60 expression levels at 2 uM after 24 hrs by membrane-based sandwich immunoassay; assay type: functional, cell-based
Outline: (§1)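 HepG2 cells treated at 2 μM for 24 h; protein extracts prepared per the kit protocol. Relative levels of 35 apoptosis-related proteins measured with a human apoptosis antibody array.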

[13] = tested on: HepG2; experiment: Induction of apoptosis in human HepG2 cells assessed as early apoptotic cells at 1.2 uM after 72 hrs by Annexin V-APC/7-AAD or propidium iodide staining-based flow cytometric analysis (reference value: 1.87%); assay type: functional
[14] = tested on: HepG2; experiment: Cell cycle arrest in human HepG2 cells assessed as accumulation at G1 phase at 0.6 uM after 72 hrs by propidium iodide staining-based flow cytometric analysis (reference value: 34%); assay type: functional
Outline: (§2)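 Concentrations used were 0, 0.3, 0.6 and 1.2 μM in HepG2 and 0, 0.16, 0.31 and 1.25 μM in PC-3, with untreated cells as control, for 72 h. Cells were trypsinized, washed in PBS, fixed in cold ethanol at 4 °C overnight, then incubated 30 min in PBS containing RNase A and propidium iodide. DNA content was read by flow cytometry to give phase distribution.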

[15] = tested on: HepG2; experiment: Induction of apoptosis in human HepG2 cells assessed as late apoptotic cells at 0.6 uM after 72 hrs by Annexin V-APC/7-AAD or propidium iodide staining-based flow cytometric analysis (reference value: 4.14%); assay type: functional
[16] = tested on: HepG2; experiment: Cell cycle arrest in human HepG2 cells assessed as accumulation at S phase at 0.3 uM after 72 hrs by propidium iodide staining-based flow cytometric analysis (reference value: 44.6%); assay type: functional; outline: as §2
[17] = tested on: L02; experiment: Induction of apoptosis in human LO2 cells assessed as late apoptotic cells at 1.2 uM after 72 hrs by Annexin V-FITC/7-AAD or propidium iodide staining-based flow cytometric analysis (reference value: 0.11%); assay type: cell-based; conditions: l02, 72 h
[18] = tested on: HepG2; experiment: Induction of apoptosis in human HepG2 cells assessed as reduction in Hsp70 expression levels at 2 uM after 24 hrs by membrane-based sandwich immunoassay; assay type: functional, cell-based; outline: as §1
[19] = tested on: HepG2; experiment: Cell cycle arrest in human HepG2 cells assessed as accumulation at S phase at 1.2 uM after 72 hrs by propidium iodide staining-based flow cytometric analysis (reference value: 44.6%); assay type: functional; outline: as §2
[20] = tested on: HepG2; experiment: Induction of apoptosis in human HepG2 cells assessed as necrotic cells at 1.2 uM after 72 hrs by Annexin V-APC/7-AAD or propidium iodide staining-based flow cytometric analysis (reference value: 1.87%); assay type: functional
[21] = Induction of apoptosis in human LO2 cells assessed as viable cells at 1.2 uM after 72 hrs by Annexin V-FITC/7-AAD or propidium iodide staining-based flow cytometric analysis (reference value: 94.26%); assay type: cell-based, L02; conditions: read-out: Activity
[22] = tested on: HepG2; experiment: Induction of apoptosis in human HepG2 cells assessed as reduction in c-IAP1 expression levels at 2 uM after 24 hrs by membrane-based sandwich immunoassay; assay type: functional, cell-based
Outline: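 HepG2 cells exposed to 2 μM for 24 h. Proteins extracted per kit protocol. Relative levels of 35 apoptosis-related proteins measured on a human apoptosis antibody array.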

[23] = tested on: HepG2; experiment: Cell cycle arrest in human HepG2 cells assessed as accumulation at S phase after 72 hrs by propidium iodide staining-based flow cytometric analysis; assay type: functional; outline: as §2
[24] = tested on: HepG2; experiment: Induction of apoptosis in human HepG2 cells assessed as viable cells at 1.2 uM after 72 hrs by Annexin V-APC/7-AAD or propidium iodide staining-based flow cytometric analysis (reference value: 90.08%); assay type: functional; conditions: HepG2, 72 h, read-out: Activity
[25] = tested on: HepG2; experiment: Induction of apoptosis in human HepG2 cells assessed as early apoptotic cells at 0.6 uM after 72 hrs by Annexin V-APC/7-AAD or propidium iodide staining-based flow cytometric analysis (reference value: 1.87%); assay type: functional
[26] = tested on: HepG2; experiment: Induction of apoptosis in human HepG2 cells assessed as viable cells at 0.3 uM after 72 hrs by Annexin V-APC/7-AAD or propidium iodide staining-based flow cytometric analysis (reference value: 90.08%); assay type: functional; conditions: HepG2, 72 h, read-out: Activity

COc1ccc(-c2cc(=O)c3c(O)c(OC)c(O[C@@H]4O[C@H](C(=O)NCCOc5no[n+]([O-])c5S(=O)(=O)c5ccccc5)[C@@H](O)[C@H](O)[C@H]4O)cc3o2)cc1
viability at 72 h, 1.25 µM [1]: 78.4%
Activity [2]: 22.46%
Activity [3]: 35.91%
Activity [4]: 4.42%
Activity [5]: 43.54%
Activity [6]: Active
viability at 0.16 µM [7]: 79.1%
Activity [8]: 13.2%
viability at 0.31 µM [9]: 61.6%
Activity [10]: 2.95%

O=C(NCCCOc1no[n+]([O-])c1S(=O)(=O)c1ccccc1)[C@H]1O[C@@H](Oc2cc3oc(-c4ccc(OCc5ccccc5)cc4)cc(=O)c3c(O)c2OCc2ccccc2)[C@H](O)[C@@H](O)[C@@H]1O
Activity [11]: 14.2%
Activity [12]: Active
Activity [13]: 13.46%
Activity [14]: 32.02%
Activity [15]: 19.97%
Activity [16]: 47.14%
Activity [17]: 2.76%
Activity [18]: Active
Activity [19]: 69.63%
Activity [20]: 5.62%
viability at 72 h, 1.2 µM [21]: 81.5%
Activity [22]: Active
Activity [23]: Dose-dependent effect
viability at 1.2 µM [24]: 41.8%
Activity [25]: 13.13%
viability at 0.3 µM [26]: 79.6%
